ChEMBL document CHEMBL3994613, “Diaryltriazenes as antibacterial agents against methicillin resistant Staphylococcus aureus (MRSA) and Mycobacterium smegmatis” (Eur J Med Chem, 2017)
Values after ≈ are worked out from the molar mass of the structure shown.

Experiments:
Staphylococcus aureus [1] = test: Antibacterial activity against methicillin-resistant Staphylococcus aureus USA300 after 18 to 20 hrs by microdilution method; type: functional
Summary of the method: (§1)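 EUCAST broth microdilution in LB broth. Inoculum prepared by direct colony suspension from 20–24 h LB agar (E. coli DH10β) or 5% sheep blood BHI agar (MRSA USA300) growth. Final inoculum 2×10^4 CFU/mL, 18–20 h aerobic at 37 °C, growth read on a plate reader, at least duplicate.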

Saccharomyces cerevisiae = test: Antibacterial activity against Saccharomyces cerevisiae after 18 to 20 hrs by microdilution method
Summary of the method: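 Microdilution in YEP broth against wild-type yeast grown on YEP agar. Final inoculum 1×10^5 CFU/mL. Read after 18–20 h aerobic incubation at 30 °C on plate reader, at least one duplicate.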

[2] = test system: Mycolicibacterium smegmatis; test: Antimycobacterial activity against Mycobacterium smegmatis MC2 155 after 94 to 98 hrs by microdilution method; type: functional; conditions: str. MC2 155
Summary of the method: (§2)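 Microdilution in TSB broth. Inoculum from colonies grown 96 h on TSA, final 1×10^5 CFU/mL, aerobic 94–98 h at 37 °C, growth read on a plate reader, at least duplicate.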

Escherichia coli [3] = test: Antibacterial activity against Escherichia coli DH10beta harboring pHuLUC3 after 18 to 20 hrs by microdilution method; type: functional; summary of the method: as §1
Escherichia coli [4] = test: Bactericidal activity against Escherichia coli DH10beta harboring pHuLUC3 after 18 to 20 hrs by microdilution method; type: functional; summary of the method: as §1
Staphylococcus aureus [5] = test: Bactericidal activity against methicillin-resistant Staphylococcus aureus USA300 after 18 to 20 hrs by microdilution method; type: functional; summary of the method: as §1
[6] = test system: Mycolicibacterium smegmatis; test: Bactericidal activity against Mycobacterium smegmatis MC2 155 after 96 hrs by microdilution method; type: functional; conditions: str. MC2 155, 96 h; summary of the method: as §2

Row | Compound | MIC (Staphylococcus aureus [1]) | MIC (Saccharomyces cerevisiae) | MIC [2] | MIC (Escherichia coli [3]) | MBC (Escherichia coli [4]) | MBC (Staphylococcus aureus [5]) | MBC [6]
1 | O=C(c1ccncc1)N(/N=N/c1ccc([N+](=O)[O-])cc1)c1ccc([N+](=O)[O-])cc1 | 128 µg/mL (≈ 326 µM) | > 128 µg/mL | > 128 µg/mL | 16 µg/mL (≈ 40.8 µM) | 32 µg/mL (≈ 81.6 µM) | 128 µg/mL (≈ 326 µM) | –
2 | CC(=O)N(/N=N/c1ccc([N+](=O)[O-])cc1Cl)c1ccc([N+](=O)[O-])cc1Cl | 4 µg/mL (≈ 10 µM) | > 128 µg/mL | 16 µg/mL (≈ 40.2 µM) | 64 µg/mL (≈ 161 µM) | > 128 µg/mL | 4 µg/mL (≈ 10 µM) | > 128 µg/mL
3 | O=C(c1cccc(F)c1)N(/N=N/c1ccc([N+](=O)[O-])cc1Cl)c1ccc([N+](=O)[O-])cc1Cl | 16 µg/mL (≈ 33.5 µM) | > 128 µg/mL | > 128 µg/mL | 64 µg/mL (≈ 134 µM) | 64 µg/mL (≈ 134 µM) | 16 µg/mL (≈ 33.5 µM) | –
4 | O=C(c1ccncc1)N(/N=N/c1ccc([N+](=O)[O-])cc1F)c1ccc([N+](=O)[O-])cc1F | 32 µg/mL (≈ 74.7 µM) | > 128 µg/mL | > 128 µg/mL | > 128 µg/mL | – | 32 µg/mL (≈ 74.7 µM) | –
5 | O=C(c1cccc(C(F)(F)F)c1)N(/N=N/c1ccc([N+](=O)[O-])cc1Br)c1ccc([N+](=O)[O-])cc1Br | 8 µg/mL (≈ 13 µM) | > 128 µg/mL | 128 µg/mL (≈ 207 µM) | 32 µg/mL (≈ 51.9 µM) | 64 µg/mL (≈ 104 µM) | 8 µg/mL (≈ 13 µM) | > 128 µg/mL
6 | O=C(c1ccc(C(F)(F)F)cc1)N(/N=N/c1ccc([N+](=O)[O-])cc1Cl)c1ccc([N+](=O)[O-])cc1Cl | 8 µg/mL (≈ 15.1 µM) | > 128 µg/mL | 16 µg/mL (≈ 30.3 µM) | 64 µg/mL (≈ 121 µM) | 128 µg/mL (≈ 242 µM) | 8 µg/mL (≈ 15.1 µM) | > 128 µg/mL
7 | O=C(c1ccncc1)N(/N=N/c1ccc([N+](=O)[O-])cc1Br)c1ccc([N+](=O)[O-])cc1Br | 32 µg/mL (≈ 58.2 µM) | > 128 µg/mL | 128 µg/mL (≈ 233 µM) | 32 µg/mL (≈ 58.2 µM) | 32 µg/mL (≈ 58.2 µM) | 32 µg/mL (≈ 58.2 µM) | > 128 µg/mL
8 | O=C(c1cccnc1)N(/N=N/c1ccc([N+](=O)[O-])cc1Br)c1ccc([N+](=O)[O-])cc1Br | 32 µg/mL (≈ 58.2 µM) | > 128 µg/mL | 64 µg/mL (≈ 116 µM) | 16 µg/mL (≈ 29.1 µM) | 32 µg/mL (≈ 58.2 µM) | 32 µg/mL (≈ 58.2 µM) | 128 µg/mL (≈ 233 µM)
9 | O=C(c1ccc(F)cc1)N(/N=N/c1ccc([N+](=O)[O-])cc1Br)c1ccc([N+](=O)[O-])cc1Br | > 128 µg/mL | > 128 µg/mL | > 128 µg/mL | 64 µg/mL (≈ 113 µM) | 64 µg/mL (≈ 113 µM) | – | –
10 | O=C(c1ccccc1F)N(/N=N/c1ccc([N+](=O)[O-])cc1Cl)c1ccc([N+](=O)[O-])cc1Cl | > 128 µg/mL | > 128 µg/mL | > 128 µg/mL | 64 µg/mL (≈ 134 µM) | 128 µg/mL (≈ 268 µM) | – | –
11 | COC(=O)N(/N=N/c1ccc([N+](=O)[O-])cc1Cl)c1ccc([N+](=O)[O-])cc1Cl | 32 µg/mL (≈ 77.3 µM) | > 128 µg/mL | 128 µg/mL (≈ 309 µM) | 64 µg/mL (≈ 155 µM) | 128 µg/mL (≈ 309 µM) | 32 µg/mL (≈ 77.3 µM) | > 128 µg/mL
12 | CC(=O)N(/N=N/c1ccc([N+](=O)[O-])cc1)c1ccc([N+](=O)[O-])cc1 | > 128 µg/mL | > 128 µg/mL | > 128 µg/mL | 64 µg/mL (≈ 194 µM) | 128 µg/mL (≈ 389 µM) | – | –
13 | Fc1ccc(/N=N/Nc2ccc(F)cc2C(F)(F)F)c(C(F)(F)F)c1 | > 128 µg/mL | > 128 µg/mL | > 128 µg/mL | > 128 µg/mL | – | – | –
14 | O=C(c1ccccc1F)N(/N=N/c1ccc([N+](=O)[O-])cc1Br)c1ccc([N+](=O)[O-])cc1Br | > 128 µg/mL | > 128 µg/mL | > 128 µg/mL | 128 µg/mL (≈ 226 µM) | 128 µg/mL (≈ 226 µM) | – | –
15 | O=C(CCl)N(/N=N/c1ccc(Cl)cc1C(F)(F)F)c1ccc(Cl)cc1C(F)(F)F | > 128 µg/mL | > 128 µg/mL | – | – | – | > 128 µg/mL | –
16 | O=C(c1ccccc1)N(/N=N/c1ccc([N+](=O)[O-])cc1Cl)c1ccc([N+](=O)[O-])cc1Cl | 32 µg/mL (≈ 69.5 µM) | > 128 µg/mL | 128 µg/mL (≈ 278 µM) | 32 µg/mL (≈ 69.5 µM) | 32 µg/mL (≈ 69.5 µM) | 32 µg/mL (≈ 69.5 µM) | > 128 µg/mL
17 | FC(F)(F)c1ccc(/N=N/Nc2ccc(C(F)(F)F)cc2C(F)(F)F)c(C(F)(F)F)c1 | > 128 µg/mL | > 128 µg/mL | – | – | – | – | –
18 | O=C(CCl)N(/N=N/c1ccc(C(F)(F)F)cc1C(F)(F)F)c1ccc(C(F)(F)F)cc1C(F)(F)F | > 128 µg/mL | > 128 µg/mL | – | – | – | > 128 µg/mL | –
19 | O=C(c1cccnc1)N(/N=N/c1ccc([N+](=O)[O-])c(C(F)(F)F)c1)c1ccc([N+](=O)[O-])c(C(F)(F)F)c1 | 4 µg/mL (≈ 7.57 µM) | > 128 µg/mL | 64 µg/mL (≈ 121 µM) | 32 µg/mL (≈ 60.6 µM) | 64 µg/mL (≈ 121 µM) | 4 µg/mL (≈ 7.57 µM) | > 128 µg/mL
20 | CC(=O)OCC(=O)N(/N=N/c1ccc([N+](=O)[O-])cc1Br)c1ccc([N+](=O)[O-])cc1Br | 8 µg/mL (≈ 14.7 µM) | > 128 µg/mL | > 128 µg/mL | 64 µg/mL (≈ 117 µM) | 64 µg/mL (≈ 117 µM) | 16 µg/mL (≈ 29.4 µM) | –
